Compound activity: PubChem, several laboratories
The list is not random: actives were taken first. Their share in the collection is about 1.8%.
UHRF1 MBD2 ctr = UHRF1 methylated DNA binding inhibitors, primary screen, counter-screen for MBD2 inhibitor project, biochemical, TR-FRET, human UHRF1, single concentration | E3 ubiquitin-protein ligase UHRF1 (Homo sapiens), Q96T88 | 370,000 tested, 0.75% active | inhibition, % at 4.4 µM | UHRF1 binding to methylated oligo; in the data active means inhibition above about 21%;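 further: UHRF1 SRA domain binding a hemimethylated CpG hairpin DNA probe; 0% = median of test compound wells and 100% = reference inhibitor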
Target sequence (Q96T88 whole entry, looked up, the tested form may be a part): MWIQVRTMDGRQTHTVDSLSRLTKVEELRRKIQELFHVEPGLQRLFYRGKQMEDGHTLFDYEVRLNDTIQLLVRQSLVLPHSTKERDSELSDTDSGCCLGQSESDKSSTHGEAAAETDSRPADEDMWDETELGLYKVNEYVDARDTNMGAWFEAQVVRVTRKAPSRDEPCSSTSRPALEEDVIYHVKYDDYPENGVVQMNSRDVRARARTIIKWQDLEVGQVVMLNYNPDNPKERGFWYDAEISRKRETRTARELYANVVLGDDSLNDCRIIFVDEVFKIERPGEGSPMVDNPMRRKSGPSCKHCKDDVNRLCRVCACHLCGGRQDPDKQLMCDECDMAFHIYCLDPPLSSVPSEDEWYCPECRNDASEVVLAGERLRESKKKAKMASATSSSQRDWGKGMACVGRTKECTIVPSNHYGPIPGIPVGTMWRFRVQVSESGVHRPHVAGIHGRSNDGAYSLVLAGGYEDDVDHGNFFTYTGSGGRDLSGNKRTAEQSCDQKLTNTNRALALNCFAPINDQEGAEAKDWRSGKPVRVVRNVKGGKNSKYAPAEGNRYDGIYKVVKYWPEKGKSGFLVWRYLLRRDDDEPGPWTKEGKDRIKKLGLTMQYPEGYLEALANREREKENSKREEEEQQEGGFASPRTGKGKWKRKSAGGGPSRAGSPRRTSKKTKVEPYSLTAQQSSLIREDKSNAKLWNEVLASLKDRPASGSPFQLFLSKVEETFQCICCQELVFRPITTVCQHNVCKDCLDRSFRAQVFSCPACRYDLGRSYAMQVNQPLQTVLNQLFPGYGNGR
TDP2 inh = human TDP2 enzyme inhibitors, primary screen, biochemical, epi absorbance, recombinant enzyme. Tyrosyl-DNA phosphodiesterase 2 (Homo sapiens), O95551. T5PNP hydrolysis, p-nitrophenol absorbance 415 nm. inhibition, % at 12.8 µM. 370,000 tested, 0.34% active;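 active means inhibition above the mean of all tested compounds plus 3 SD, set per campaign, cut at about 25% in these data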;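 further: 0% = DMSO with enzyme and 100% = buffer with substrate but no TDP2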
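Incubation: 2 h at 37 °C; Test system: recombinant human TDP2; Quantity: enzyme 120 nM; Read-out basis: percent inhibition; Medium: 50 mM Tris-HCl pH 7.5 with Mg2+, KCl, DTT, BSA; Repeats: single replicate; Compound: 12.8 µM single point, 1% DMSO; Signal: epi absorbance; Reagent: 5 mM T5PNP chromogenic substrate; Benchmarks: no-enzyme high, DMSO-plus-enzyme low.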
LEDGF integ inh = blockers of LEDGF/p75-dependent integrase strand transfer – biochemical, TR-FRET, high throughput, primary screen. 370,000 tested, 0.64% active. TR-FRET IN-LEDGF/p75 DNA integration, Eu/Cy5. HIV-1 integrase (with human LEDGF/p75). AID 743269, 2014. inhibition, % at 3.7 µM;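 active means inhibition above the screen-wide mean plus 3 SD, cut at about 13% in these data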;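 further: signal is the Cy5 over europium emission ratio at 671 and 618 nm; 0% = plate median of compound wells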
MBD2 DNA inh = inhibitors of MBD2 binding to methylated DNA, primary screen, biochemical, TR-FRET, DNA-binding domain, human | Methyl-CpG-binding domain protein 2 (Homo sapiens), Q9UBB5 | MBD2 binding to methylated oligonucleotide | inhibition, % at 4.4 µM | 370,000 tested, 0.31% active | AID 686964, 2013; in the data active means inhibition above about 13%
CASP6 VEID inh = human caspase-6 inhibitors, primary screen, biochemical, VEID-R110 fluorescence, single point, set 2. P55212. purified caspase-6, Z-VEID-R110 cleavage fluorescence. inhibition, % at 12.5 µM. 350,000 tested, 0.53% active. AID 686996, 2013;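 active means mean inhibition across replicates at least about 35%, with every replicate also reaching that limit, limit read from the data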;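 further: 0% = median of neutral control wells and 100% = no fluorescence left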
NSD2 inh = NSD2 histone methyltransferase inhibitors, primary screen, biochemical, AlphaScreen, single concentration, set 2; Histone-lysine N-methyltransferase NSD2 (Homo sapiens), O96028; NSD2 peptide methylation, 120 min; inhibition, % at 12.5 µM; 310,000 tested, 0.54% active; in the data active means inhibition above about 50%
* marks the source's active call; other numbers are inactive results; ! = repeats disagree.

How did C[CH2][Hg][S]c1ccccc1C(=O)O do in these assays?
UHRF1 MBD2 ctr: 6.8; TDP2 inh: 0.1; LEDGF integ inh: inactive; MBD2 DNA inh: 7.7; CASP6 VEID inh: 49.4*

Results for O=C(Cc1cccnc1)N1CCCCN2[C@@H](CO)[C@@H](c3ccc(/C=C/c4ccccc4)cc3)[C@@H]2C1 ?
CASP6 VEID inh: 0.1

Results for O=C(NC(=S)N1C[C@H]2C[C@H](C1)c1cccc(=O)n1C2)c1ccc(Cl)cc1Cl ?
UHRF1 MBD2 ctr: 90.8*; TDP2 inh: 0.3; LEDGF integ inh: 0.2; MBD2 DNA inh: 3.7; CASP6 VEID inh: 1.3

What do the screens show for `COC(=O)[C@H]1[C@H](CO)[C@H]2Cn3c(ccc(-c4ccccc4F)c3=O)[C@@H]1N2CC1CCCC1`?
CASP6 VEID inh: -0.6

Results for Cc1ccccc1-c1ccc([C@@H]2[C@H](CO)N3CCCCN(C(=O)Cc4ccccn4)C[C@@H]23)cc1 ?
CASP6 VEID inh: 0.3

How did CCN1[C@@H]2Cn3c(ccc(-c4cccc(OC)c4)c3=O)[C@H]1[C@@H](C(=O)OC)[C@@H]2CO do in these assays?
CASP6 VEID inh: -3.0

Results for O=P(O)(Oc1ccccc1)c1ccccc1 ?
UHRF1 MBD2 ctr: 20.9*; TDP2 inh: 2.8; LEDGF integ inh: 5.6; MBD2 DNA inh: 8.0; CASP6 VEID inh: 1.0; NSD2 inh: -0.2

What do the screens show for `O=C1NCN(c2ccccc2)C12CCN(C(c1cc3ccccc3o1)c1nnnn1C1CCCCC1)CC2` (centres undefined)?
UHRF1 MBD2 ctr: 23.4*; TDP2 inh: 5.0; LEDGF integ inh: -1.6; MBD2 DNA inh: 7.7; CASP6 VEID inh: 2.4

Results for CC(C)COC(=O)c1ccccc1C(=O)OCC(C)C ?
UHRF1 MBD2 ctr: -1.1; TDP2 inh: -0.2; LEDGF integ inh: -2.8; MBD2 DNA inh: 0.1; CASP6 VEID inh: -2.2

How did COC(=O)[C@@H]1[C@@H](CO)[C@@H]2Cn3c(ccc(/C=C/c4ccccc4)c3=O)[C@H]1N2CC1CCCC1 do in these assays?
CASP6 VEID inh: -2.9

What do the screens show for `O=C(Cc1ccccc1)N1CCCCN2[C@H](C1)[C@H](c1ccc(C#Cc3ccccc3)cc1)[C@@H]2CO`?
CASP6 VEID inh: 3.2

Results for COC(=O)C1=C(c2ccc(F)cc2OCc2ccccc2)C[C@@H]2CC[C@H]1N2C(=O)NCCN1CCOCC1 ?
UHRF1 MBD2 ctr: -2.8; TDP2 inh: -0.3; LEDGF integ inh: 19.4*; MBD2 DNA inh: 2.5; CASP6 VEID inh: -0.3

How did O=C1NC(=O)N(c2ccccc2)C(=O)/C1=C/c1coc2ccc(O)cc2c1=O do in these assays?
UHRF1 MBD2 ctr: 27.4*; TDP2 inh: 4.8; LEDGF integ inh: 7.9; MBD2 DNA inh: 5.2; CASP6 VEID inh: 28.5; NSD2 inh: 10.5

What do the screens show for `O=C1NC(=O)N(c2ccc3c(c2)OCO3)C(=O)/C1=C\c1ccc(-c2ccccc2C(=O)O)o1`?
UHRF1 MBD2 ctr: 18.4; TDP2 inh: -2.5; LEDGF integ inh: 4.2; MBD2 DNA inh: 2.3; CASP6 VEID inh: 43.0*; NSD2 inh: 37.1

What do the screens show for `CC(Cc1cccs1)NCc1ccccc1` (centres undefined)?
UHRF1 MBD2 ctr: 29.3*; TDP2 inh: -2.5; LEDGF integ inh: -1.5; MBD2 DNA inh: 0.0; CASP6 VEID inh: -2.9

Results for Fc1ccc(CCNCc2ccc(Br)cc2)cc1 ?
UHRF1 MBD2 ctr: 34.7*; TDP2 inh: 4.5; LEDGF integ inh: 1.6; MBD2 DNA inh: 1.6; CASP6 VEID inh: -0.8; NSD2 inh: 3.5

How did O=C(O)[C@@H]1[C@@H](CO)[C@@H]2Cn3c(ccc(-c4cccnc4)c3=O)[C@H]1N2S(=O)(=O)c1ccccc1F do in these assays?
CASP6 VEID inh: 4.0

Results for COC(=O)C1=C(c2ccc(F)cc2OCc2ccccc2)C[C@@H]2CC[C@H]1N2C(=O)NCCc1ccc(F)cc1 ?
UHRF1 MBD2 ctr: 2.0; TDP2 inh: -2.1; LEDGF integ inh: 3.8; MBD2 DNA inh: 1.1; CASP6 VEID inh: -6.9

What do the screens show for `CCCCNC(C)Cc1ccccc1` (centres undefined)?
UHRF1 MBD2 ctr: 0.3; TDP2 inh: 1.0; LEDGF integ inh: -1.9; MBD2 DNA inh: 3.6; CASP6 VEID inh: -0.6

What do the screens show for `CN1CCC2(CC1)C(C#N)=C(N)NC(S)=C2C#N`?
UHRF1 MBD2 ctr: -7.4; TDP2 inh: 30.4*!; LEDGF integ inh: -0.7; MBD2 DNA inh: -5.6; CASP6 VEID inh: 47.3*!; NSD2 inh: 45.5

Results for CCN1[C@@H]2c3ccc(-c4ccc(OC)cc4)c(=O)n3C[C@H]1[C@H](CO)[C@H]2C(=O)OC ?
CASP6 VEID inh: -0.2

What do the screens show for `O=C(O)[C@@H]1[C@@H](CO)[C@@H]2Cn3c(ccc(-c4ccccc4)c3=O)[C@H]1N2CC1CCCCC1`?
CASP6 VEID inh: -2.5

How did O=C1NC(=O)N(CCC2=CCCCC2)C(=O)/C1=C\c1cccs1 do in these assays?
UHRF1 MBD2 ctr: 5.8; TDP2 inh: 0.2; LEDGF integ inh: 1.8; MBD2 DNA inh: 8.0; CASP6 VEID inh: 37.0*; NSD2 inh: 26.7

What do the screens show for `O=P(O)(O)Oc1ccccc1P(=O)(c1ccccc1)c1ccccc1`?
UHRF1 MBD2 ctr: 0.6; TDP2 inh: -10.1; LEDGF integ inh: 2.9; MBD2 DNA inh: -1.2; CASP6 VEID inh: -1.5; NSD2 inh: -2.2

Results for CC(C)(C)n1nnnc1C(c1cc2ccccc2o1)N1CCC2(CC1)C(=O)NCN2c1ccccc1 (centres undefined) ?
UHRF1 MBD2 ctr: -0.6; TDP2 inh: -2.8; LEDGF integ inh: 3.0; MBD2 DNA inh: -0.5; CASP6 VEID inh: -2.1

Results for Fc1ccc(CNCCc2ccccc2F)cc1 ?
UHRF1 MBD2 ctr: -0.1; TDP2 inh: 6.5; LEDGF integ inh: -3.5; MBD2 DNA inh: 1.0; CASP6 VEID inh: -1.1

Results for CCOC(=O)[C@@H]1[C@@H]2NC(=S)N[C@@]1(C)Oc1ccccc12 ?
CASP6 VEID inh: -2.1

How did O=C1NC(=O)N(c2ccc3c(c2)OCO3)C(=O)/C1=C/c1ccc(N2CCCCC2)o1 do in these assays?
UHRF1 MBD2 ctr: -23.0; TDP2 inh: 14.4; LEDGF integ inh: -0.3; MBD2 DNA inh: -14.3; NSD2 inh: 4.9

How did Nc1cccc(SC2CC(=O)N(c3ccc(Cl)cc3C(=O)c3ccccc3)C2=O)c1 (centres undefined) do in these assays?
UHRF1 MBD2 ctr: 28.0*; TDP2 inh: -1.2; LEDGF integ inh: -3.2; MBD2 DNA inh: -3.6; CASP6 VEID inh: -0.4; NSD2 inh: -1.6
